TDP2 absorb = human TDP2 enzyme inhibitors, primary screen, biochemical, epi absorbance, recombinant enzyme; Tyrosyl-DNA phosphodiesterase 2 (Homo sapiens), O95551; T5PNP hydrolysis, p-nitrophenol absorbance 415 nm; inhibition, % at 12.8 µM; 370,000 compounds, 0.34% hits; AID 720702, 2013;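 active = inhibition above the mean of all tested compounds plus 3 SD, set per campaign, cut at about 25% in these data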;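 also: 0% = DMSO with enzyme and 100% = buffer with substrate but no TDP2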
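test system = human TDP2 enzyme | input = TDP2 enzyme at 120 nM final | medium = 50 mM Tris-HCl pH 7.5 with Mg2+, KCl, DTT, BSA | also added = T5PNP substrate, 5 mM | times = 2 h at 37 °C | technique = epi absorbance | benchmarks = high control without enzyme, low control DMSO plus TDP2 | replication = each compound tested once, singlicate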
LEDGF integ inh = blockers of LEDGF/p75-dependent integrase strand transfer – biochemical, TR-FRET, high throughput, primary screen; 370,000 compounds, 0.64% hits; HIV-1 integrase (with human LEDGF/p75); inhibition, % at 3.7 µM; AID 743269, 2014; TR-FRET IN-LEDGF/p75 DNA integration, Eu/Cy5;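 active = inhibition above the screen-wide mean plus 3 SD, cut at about 13% in these data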;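 also: signal is the Cy5 over europium emission ratio at 671 and 618 nm; 0% = plate median of compound wells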
MBD2 DNA inh = inhibitors of MBD2 binding to methylated DNA, primary screen, biochemical, TR-FRET, DNA-binding domain, human; MBD2 binding to methylated oligonucleotide; inhibition, % at 4.4 µM; 370,000 compounds, 0.31% hits; AID 686964, 2013; in the data active = inhibition above about 13%
UHRF1 binding = UHRF1 methylated DNA binding inhibitors, primary screen, counter-screen for MBD2 inhibitor project, biochemical, TR-FRET, human UHRF1, single concentration | E3 ubiquitin-protein ligase UHRF1 (Homo sapiens), Q96T88 | UHRF1 binding to methylated oligo | inhibition, % at 4.4 µM | 370,000 compounds, 0.75% hits; in the data active = inhibition above about 21%;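 also: UHRF1 SRA domain binding a hemimethylated CpG hairpin DNA probe; 0% = median of test compound wells and 100% = reference inhibitor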
Target sequence (Q96T88 whole entry, looked up, the tested form may be a part): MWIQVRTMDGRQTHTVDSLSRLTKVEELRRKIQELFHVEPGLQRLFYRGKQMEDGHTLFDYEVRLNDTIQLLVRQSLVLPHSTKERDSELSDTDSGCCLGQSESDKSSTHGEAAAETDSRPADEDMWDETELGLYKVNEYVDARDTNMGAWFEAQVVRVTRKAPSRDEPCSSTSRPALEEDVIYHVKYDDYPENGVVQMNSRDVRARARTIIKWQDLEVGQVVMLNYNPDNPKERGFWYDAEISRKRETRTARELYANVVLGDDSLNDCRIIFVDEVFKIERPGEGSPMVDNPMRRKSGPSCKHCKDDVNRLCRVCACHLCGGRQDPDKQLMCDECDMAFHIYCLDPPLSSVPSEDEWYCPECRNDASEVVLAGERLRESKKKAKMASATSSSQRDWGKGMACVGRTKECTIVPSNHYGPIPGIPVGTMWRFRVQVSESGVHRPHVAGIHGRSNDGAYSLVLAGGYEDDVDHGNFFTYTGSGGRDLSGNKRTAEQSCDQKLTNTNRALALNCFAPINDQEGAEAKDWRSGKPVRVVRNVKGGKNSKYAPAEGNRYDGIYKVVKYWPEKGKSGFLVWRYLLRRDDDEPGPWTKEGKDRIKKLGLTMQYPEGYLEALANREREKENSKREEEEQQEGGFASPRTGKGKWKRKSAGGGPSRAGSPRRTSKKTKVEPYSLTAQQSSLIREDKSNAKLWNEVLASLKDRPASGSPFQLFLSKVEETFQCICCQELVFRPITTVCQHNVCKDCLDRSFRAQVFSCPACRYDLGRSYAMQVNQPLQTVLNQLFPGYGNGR
TDP2 confirm = human TDP2 enzyme inhibitors, retest, confirmation, biochemical, epi absorbance, recombinant enzyme; shares compounds with TDP2 absorb; absorbance read-out; inhibition, % at 12.8 µM; 1,100 compounds, 22% hits; AID 743263, 2014; in the data active = inhibition above about 25%;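 also: 0% = vehicle with enzyme and 100% = no enzyme buffer only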
Starred values were filed as active, the others as inactive; . = no result shown. Compounds with a hit are over-represented: about 1.6% of the library has one in this group of screens.

SMILES	TDP2 absorb	LEDGF integ inh	MBD2 DNA inh	UHRF1 binding	TDP2 confirm
O=C(CCCn1c(=O)c2ccccc2n(Cc2cccc(F)c2)c1=O)NC1CCN(Cc2ccccc2)CC1	6	0	-3	0	.
Cc1ccc(-n2nc(C)c3c2OC(N)=C(C#N)C3c2ccc(F)cc2)cc1 (stereo not drawn)	49*	-1	0	-5	0
COC(=O)c1ccc(Cn2ccc3ccc(-c4ccc5ccn(C(=O)C6CCCCC6)c5c4)cc32)cc1	0	-4	1	0	.
CC(C(=O)NC1C=CS(=O)(=O)C1)N1C(=O)/C(=C/c2cccc(Cl)c2)SC1=S (stereo not drawn)	27*	1	2	-8	-9
CN(C)C(=O)N1CCN(C(=O)[C@H](CCc2ccccc2)NC(=O)[C@H]2O[C@@H](n3cnc4c(N)ncnc43)[C@H](O)[C@@H]2O)CC1	5	3	2	-1	.
CC(=O)Nc1ccc(S(=O)(=O)NC2=C(N3CCN(c4ccc(F)cc4)CC3)C(=O)c3ccccc3C2=O)cc1	36*	5	-12	-1	30*
COc1ccccc1/C=C/c1nc(S(=O)(=O)c2ccccc2)c(N2CCC(C(N)=O)CC2)o1	26*	4	-7	-1	-11
CC1CCN(C(=O)Cn2c(SCC(=O)Nc3nccs3)nc3ccccc32)CC1	30*	2	0	2	6
S=C(Nc1ccc2nc(-c3ccccn3)c(-c3ccccn3)nc2c1)N1CCOCC1	31*	26*	-1	10	0
Cc1c(C(c2cc(O)ccc2Cl)c2c(C)n(C)n(-c3ccccc3)c2=O)c(=O)n(-c2ccccc2)n1C	29*	0	0	0	12
COc1ccc(NC(=O)C2CCN(C(=O)[C@@H]3Cc4ccccc4CN3)CC2)cc1	28*	-1	-5	1	2
CN1c2ccccc2C(C)(C)C12C=Nc1c(ccc3ccccc13)O2 (stereo not drawn)	33*	4	-2	8	5
COc1cccc(NC(=O)c2cccc(C(=O)Nc3cccc(OC)c3)n2)c1	25*	1	2	-2	-6
O=C(c1cc(F)ccc1F)N1CCCC(c2nc(-c3cccs3)no2)C1 (stereo not drawn)	0	-1	0	-2	.
CCCCOC(=O)C1=C(C)NC2(O)c3ccccc3C(=O)C12O (stereo not drawn)	61*	3	-9	-5	25*
COCc1cc(N2CCN(C(=O)OC(C)(C)C)C[C@H]2C)ccc1N1CC[C@H](O)C1	2	5	-5	-5	.
Cc1cccc(NC(=S)Nc2cccc3ccccc23)c1	25*	8	-2	-4	-2
CC(=O)C(C(C)=O)C1(O)C(=O)c2ccccc2C1=O	44*	-3	-5	-2	68*
CC(C)C(NC(=O)C1CCCCC1)C(=O)NCc1ccccn1 (stereo not drawn)	2	-3	3	2	.
Nc1ccc2nn(-c3cccc4ccccc34)nc2c1	36*	2	-3	-7	36*
Cc1ccc(C(=O)OCC(=O)NCc2ccccc2)s1	-1	4	-5	0	.
CCOc1ccc(NC2=C(OC)C(=O)c3ccccc3C2=O)cc1	26*	6	-18	-7	22
O=c1[nH]c(Nc2ccccc2)cc2ccccc12	69*	37*	-4	2	66*
CCCNC(=O)N1[C@@H](CO)[C@H](c2ccc(C3=CCCC3)cc2)[C@@H]1CN(CC)S(=O)(=O)c1ccccc1[N+](=O)[O-]	0	-1	1	-2	.
CC(=O)C1=C(C)OC2(O)c3ccccc3C(=O)C12O (stereo not drawn)	57*	0	-1	2	61*
SMILES	TDP2 absorb	LEDGF integ inh	MBD2 DNA inh	UHRF1 binding	TDP2 confirm
CCOC(=O)C1=C(C)N[C@@]2(O)c3ccccc3C(=O)[C@@]12O	36*	2	-2	-6	29*
Cc1nnc(SCc2ccccc2)n(N)c1=O	58*	0	2	2	-4
O=C(Cc1c[nH]c2ccccc12)Nc1ccc(Nc2cccnc2)c(-c2ccc(F)c(F)c2)c1	-10	0	1	-8	.
COC(=O)[C@]12C[C@H](CC(=O)N3CCC(c4ccccc4)CC3)C(=O)N(Cc3cccc4ccccc34)C1=C[C@H](C(C)(C)C)O[C@@H]2C	7	-3	-2	2	.
CC(C)(C)c1ccc(S(=O)(=O)N2CCC(C(=O)N3CCN(C4CCCCC4)CC3)CC2)cc1	-8	5	-6	-1	.
COC1=C(Nc2ccc(O)cc2)C(=O)c2ccccc2C1=O	48*	6	-24	-23	6
Cc1ccccc1CN1CCN(C(=O)c2ccc(F)cc2)CC1	29*	3	1	-1	11
CSc1nc2ccsc2c(=O)n1-c1ccccn1	60*	1	2	0	9
COc1cccc(N2CCN(Cc3cccnc3)CC2)c1	31*	3	9	16	-8
CN(C)c1cccc(-c2cnc(N3CCC(C(N)=O)CC3)s2)c1	-4	3	-5	-2	.
CS(=O)(=O)Nc1ccc(-c2cn3cccnc3n2)cc1	26*	-3	-4	-2	6
CCOc1ccc(S(=O)(=O)N2CCCCC2)cc1NC(=O)c1c(CC)noc1C	25*	-1	-3	-4	-8
O=C1Nc2ccccc2C1=Nc1cccc([N+](=O)[O-])c1	5	4	-13	7	.
COc1ccc(C(=O)C2(C(=O)NCc3ccccc3)CC(c3ccccc3C(F)(F)F)=NO2)cc1 (stereo not drawn)	-8	-2	-1	2	.
COc1ccccc1CN1CCN(Cc2ccco2)CC1	28*	5	-2	0	5
O=C(Nc1cccc2nsnc12)c1ccc(-c2ccc(Br)cc2)o1	25*	10	-8	-2	5
CSc1nsc(SCC(=O)Nc2ccc(C(C)=O)cc2)n1	-1	0	1	0	.
c1ccc(Nc2cc(Nc3ccccc3)[nH]n2)cc1	75*	3	6	13	6
OC(c1ccccc1)(c1ccccc1)C1CCN(CCCNc2cccc(Br)c2)CC1	1	-1	3	0	.

Screens (PubChem)
